From ChEMBL document CHEMBL1121825, “A potent, new, sedative--hypnotic agent: 5,7-dihydro-5,5,7,7-tetramethyl-3-(3-nitrophenyl)furo[3,4-e]-as-triazine 4-oxide” (J Med Chem, 1981)

Assays:
[1] = system: Mus musculus; assay: Ability to reinduce anesthesia in mice as a measure of in vivo sedative-hypnotic activity; type: functional
Summary of the method: (§1)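 Male Royal Hart mice (20–25 g) were anesthetized with hexobarbital 70.0 mg/kg iv. While they were regaining the righting reflex, compound was given ip. Reinduction was scored as loss of righting reflex for 10 min. ED50 (mg/kg) is the dose reinducing anesthesia in 50% of mice, estimated by probit analysis (Miller–Tainter).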

[2] = system: Felis catus; assay: Tested to induce segmental reflexes in cat when given at a dose of 1-4 mg/Kg intravenously; Caused respiratory failure and death; type: organism-based; settings: in vivo, iv
Summary of the method: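 Chloralose-anaesthetised intact cats. The monosynaptic patellar reflex was evoked by solenoid-hammer tendon tap and the knee jerk recorded. The polysynaptic flexor reflex was recorded as tibialis anticus contraction on electrical popliteal nerve stimulation.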

[3] = system: Monkey; assay: Tested for its activity towards cebus monkey sleep relative to methaqualone at 3-9 hours of duration; 4-64 times potent; type: functional
[4] = system: Monkey; assay: Sleep latency in cebus monkey sleep was determined; shortened (65-85% at the threshold sleep-inducing dose); type: functional
[5] = system: Mus musculus; assay: Compound was tested for mortality in mice when administered intravenously; type: functional; settings: iv
[6] = system: Mus musculus; assay: Ataxia effect in mice when the compound was administered ip; type: functional
Summary of the method: (§2)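 Modified Irwin behavioral screen in male Royal Hart mice (20–25 g), dosed ip or orally, observed for 2 h after dosing. ED50 (mg/kg) estimated by probit analysis (Miller–Tainter), or evaluation at the highest nontoxic dose used. At least 20 animals per drug; ± SE.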

[7] = system: Mus musculus; assay: Ataxia effect in mice when the compound was administered po; type: functional; summary of the method: as §2
[8] = system: Mus musculus; assay: Compound was tested for rotarod motor coordination in mice when administered intravenously; type: functional; settings: iv
[9] = system: Mus musculus; assay: Compound was tested for rotarod motor coordination in mice when administered perorally; type: functional; settings: po
Summary of the method: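 Modified Dunham–Miya rotarod test. Groups of five male Royal Hart mice (20–25 g) were trained on a 15 rpm corrugated rod for 60–90 s, then retested 30 and 60 min after drug or saline (ip or oral). Percent change in riding time versus controls; ED50 is the dose giving a 50% decrease, by probit analysis.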

[10] = system: Mus musculus; assay: Compound was tested for tonic convulsions when administered intraperitoneally; type: functional; settings: ip
Summary of the method: (§3)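 Groups of five male Royal Hart mice (20–25 g) received test drug ip or orally 1 h before seizure induction with SaH 41-178 (50.0 mg/kg ip). ED50 is the dose preventing tonic convulsions or death in 50% of animals, by probit analysis.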

[11] = system: Mus musculus; assay: Reinduction of anesthesia in mice when administered perorally was tested; type: functional; settings: po
[12] = system: Mus musculus; assay: Righting reflex effect in mice when the compound was administered intraperitoneally; type: functional; settings: ip; summary of the method: as §2
[13] = system: Mus musculus; assay: Hypomotility effect in mice when the compound was administered intraperitoneally; type: functional; settings: ip; summary of the method: as §2
[14] = system: Mus musculus; assay: Prehensile effect in mice when the compound was administered intravenously; type: functional; settings: iv
[15] = system: Mus musculus; assay: Prehensile effect in mice when the compound was administered perorally; type: functional; settings: po
Summary of the method: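 Oral dosing of male Royal Hart mice (20–25 g), scored by a modified Irwin behavioural screen. ED50 (mg/kg) estimated by probit analysis; at least 20 animals per drug.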

[16] = Acute toxicity in mice after 2 hours administration ip; type: organism-based; settings: mouse, in vivo
Summary of the method: (§4)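 Male Royal Hart mice (20–25 g) dosed intraperitoneally or orally; deaths scored at 2 h and 72 h. LD50 (mg/kg) estimated by probit analysis (Miller–Tainter), with at least 20 animals per drug.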

[17] = Acute toxicity in mice after 2 hours administration perorally; type: organism-based; settings: mouse, in vivo, po; summary of the method: as §4
[18] = Acute toxicity in mice after 72 hours administration ip; type: organism-based; settings: mouse, in vivo; summary of the method: as §4
[19] = Acute toxicity in mice after 72 hours administration perorally; type: organism-based; settings: mouse, in vivo, po; summary of the method: as §4
[20] = Acute toxicity in rats after 2 hours of administration perorally; type: organism-based; settings: rat, in vivo, po
Summary of the method: (§5)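 Male Wistar rats (130–160 g) dosed orally; lethality read at 2 h and 72 h. LD50 (mg/kg) derived by probit analysis (Miller–Tainter), using a minimum of 20 animals per drug.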

[21] = Acute toxicity in rats after 72 hours of administration perorally; type: organism-based; settings: rat, in vivo, po; summary of the method: as §5
[22] = system: Mus musculus; assay: Righting reflex effect in mice when the compound was administered perorally; type: functional; settings: po; summary of the method: as §2
[23] = system: Mus musculus; assay: Compound was tested for tonic convulsions when administered perorally; type: functional; settings: po; summary of the method: as §3
[24] = system: Rattus norvegicus; assay: Hypomotility effect in rats when administered perorally; settings: po
[25] = system: Rattus norvegicus; assay: Ataxia effect in rats when the compound was administered perorally; settings: po
[26] = system: Rattus norvegicus; assay: Righting reflex effect in rats when the compound was administered perorally; settings: po
[27] = system: Mus musculus; assay: Tested for ability to reinduce anesthesia in mice when administered intraperitoneally as a measure of in vivo sedative-hypnotic activity; D represents Toxic; type: functional, organism-based; summary of the method: as §1

**Q.** For `CC1(C)OC2(CCCCC2)c2c1nnc(-c1ccccc1)[n+]2[O-]`, which ED50 [1] is on record?
**A.** 183 mg/kg

**Q.** Which Activity [2] does the source give for `CC1(C)OC(C)(C)c2c1nnc(-c1cccc([N+](=O)[O-])c1)[n+]2[O-]` here?
**A.** Caused respiratory failure and death

**Q.** And the Relative potency [3]?
**A.** 4

**Q.** What about the Sleep latency [4] of the same molecule?
**A.** 65%

**Q.** What about the ED50 [5] of the same molecule?
**A.** 54 mg/kg

**Q.** What about the ED50 [6] of the same molecule?
**A.** 130 mg/kg

**Q.** And the ED50 [7]?
**A.** 39 mg/kg

**Q.** And the ED50 [8]?
**A.** 51 mg/kg

**Q.** What about the ED50 [9] of the same molecule?
**A.** > 1000 mg/kg

**Q.** What about the ED50 [1] of the same molecule?
**A.** 72 mg/kg

**Q.** What about the ED50 [10] of the same molecule?
**A.** 54 mg/kg

**Q.** What about the ED50 [11] of the same molecule?
**A.** 72 mg/kg

**Q.** And the ED50 [12]?
**A.** 123 mg/kg

**Q.** What about the ED50 [13] of the same molecule?
**A.** 50 mg/kg

**Q.** And the ED50 [14]?
**A.** 125 mg/kg

**Q.** What about the ED50 [15] of the same molecule?
**A.** 54 mg/kg

**Q.** What about the LD50 at 2 h [16] of the same molecule?
**A.** > 400 mg/kg

**Q.** And the LD50 at 2 h [17]?
**A.** > 400 mg/kg

**Q.** And the LD50 at 72 h [18]?
**A.** > 235 mg/kg

**Q.** What about the LD50 at 72 h [19] of the same molecule?
**A.** > 400 mg/kg

**Q.** And the LD50 at 2 h [20]?
**A.** > 800 mg/kg

**Q.** And the LD50 at 72 h [21]?
**A.** > 800 mg/kg

**Q.** What about the ED50 [22] of the same molecule?
**A.** 55 mg/kg

**Q.** And the ED50 [23]?
**A.** > 1000 mg/kg

**Q.** What about the ED50 [24] of the same molecule?
**A.** 37 mg/kg

**Q.** What about the ED50 [25] of the same molecule?
**A.** 39 mg/kg

**Q.** And the ED50 [26]?
**A.** 118 mg/kg

**Q.** Which ED50 [1] does the source give for `CC1(C)OC(C)(C)c2nc(-c3cccc(C(F)(F)F)c3)nnc21` here?
**A.** 500 mg/kg

**Q.** Which ED50 [1] does the source give for `CC1(C)Cc2nnc(-c3cccc([N+](=O)[O-])c3)[n+]([O-])c2C(C)(C)O1` here?
**A.** 500 mg/kg

**Q.** Which ED50 [1] does the source give for `CC1(C)OC(C)(C)c2c1nnc(-c1cc([N+](=O)[O-])cc([N+](=O)[O-])c1)[n+]2[O-]` here?
**A.** 500 mg/kg

**Q.** For `CC1(C)OC(C)(C)c2nc(-c3cccnc3)nnc21`, which ED50 [1] is on record?
**A.** 28.1 mg/kg

**Q.** For `CC1(C)OC(C)(C)c2nc(Cc3ccccc3)nnc21`, which ED50 [1] is on record?
**A.** 25 mg/kg

**Q.** Which ED50 [1] does the source give for `CC1(C)C/C(=N\Nc2ccccc2[N+](=O)[O-])C(C)(C)O1` here?
**A.** 1000 mg/kg

**Q.** With `CC1(C)Cc2nnc(-c3ccccc3)[n+]([O-])c2C(C)(C)O1` as the molecule, how does the ED50 [1] read?
**A.** 122 mg/kg

**Q.** For `CC1(C)OC(C)(c2ccccc2)c2nnc(-c3cccc([N+](=O)[O-])c3)nc21` (centres undefined), which ED50 [1] is on record?
**A.** 800 mg/kg

**Q.** With `CC1(C)CSCC(C)(C)c2nc(-c3ccccn3)nnc21` as the molecule, how does the ED50 [27] read?
**A.** Toxic

**Q.** For `CC1(C)OC(C)(C)c2c1nnc(-c1cccc(C(F)(F)F)c1)[n+]2[O-]`, which ED50 [1] is on record?
**A.** 66.7 mg/kg

**Q.** For `CC1(C)OC(C)(C)c2c1nnc(-c1cccc(F)c1)[n+]2[O-]`, which ED50 [1] is on record?
**A.** 74.9 mg/kg

**Q.** For `CC1(C)OC(C)(C)c2nc(-c3ccccn3)nnc21`, which ED50 [1] is on record?
**A.** 21 mg/kg

**Q.** With `CC1(C)NC(C)(C)c2c1nnc(-c1ccccc1)[n+]2[O-]` as the molecule, how does the ED50 [1] read?
**A.** 1000 mg/kg

**Q.** With `CC1(C)C/C(=N\Nc2ccccc2)C(C)(C)O1` as the molecule, how does the ED50 [1] read?
**A.** 162 mg/kg

**Q.** Which ED50 [1] does the source give for `CC1(C)OC(C)(C)c2c1nnc(-c1ccc(F)cc1)[n+]2[O-]` here?
**A.** 500 mg/kg

**Q.** With `CC1(C)C=CC(C)(C)c2nc(-c3cccc(S(N)(=O)=O)c3)nnc21` as the molecule, how does the ED50 [1] read?
**A.** 1000 mg/kg

**Q.** Which ED50 [1] does the source give for `CC1(C)OC(C)(C)c2nc(-c3ccc4ccccc4n3)nnc21` here?
**A.** 168 mg/kg
